The list is not random: actives were taken first. Their share in the collection is about 3.6%.
ZTA DNA inh = ZTA (EBV) inhibition in EBNA-1 counter-screen. hit rate 0.15% among 320,000. ZTA-DNA binding, fluorescence polarization. P03206. inhibition, % at 11 µM; in the data active means inhibition above about 33%
Target sequence (P03206 whole entry, looked up): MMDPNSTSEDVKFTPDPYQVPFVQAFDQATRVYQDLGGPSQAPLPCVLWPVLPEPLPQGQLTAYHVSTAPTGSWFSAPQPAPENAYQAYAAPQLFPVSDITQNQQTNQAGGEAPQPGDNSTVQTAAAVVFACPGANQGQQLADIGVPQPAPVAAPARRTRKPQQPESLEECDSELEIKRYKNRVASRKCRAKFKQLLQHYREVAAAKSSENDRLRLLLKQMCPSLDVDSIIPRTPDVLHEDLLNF
DNA FID counter = fluorescent intercalator displacement, NS3 helicase counter-screen; AID 1845; hit rate 0.17% among 290,000; DNA fluorescent intercalator displacement, fluorescence; inhibition, % at 7.9 µM; in the data active means inhibition above about 37%;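 further: 0% = vehicle and 100% = reference compound; higher means more ethidium bromide displaced from hairpin DNA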
FGF22 binding-1 = binders of recombinant human FGF22 by thermal shift; Q9HCT0; SYPRO orange fluorescence; percent of sucrose octasulfate shift, DMSO zero; activity (Tm shift, normalised), % at 9.99 µM; hit rate 1.5% among 340,000; AID 651658;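 active means mean Tm shift, scaled 0 neutral to 100 positive control, at about 1.3% or above, every replicate too, limit read from the data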
Target sequence (Q9HCT0 whole entry, looked up): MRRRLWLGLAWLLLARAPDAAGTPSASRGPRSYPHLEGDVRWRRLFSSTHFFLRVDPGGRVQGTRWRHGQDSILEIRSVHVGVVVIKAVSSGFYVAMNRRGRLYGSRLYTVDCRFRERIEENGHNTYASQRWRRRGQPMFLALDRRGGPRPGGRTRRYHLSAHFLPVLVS
NS3 helicase inh = HCV NS3 helicase inhibition. NS3 helicase DNA unwinding, Cy5 molecular beacon fluorescence. inhibition, % at 10.9 µM. hit rate 0.56% among 290,000;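 active means inhibition above the mean of all tested compounds plus 3 SD, set per campaign, cut at about 35% in these data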;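 further: 0% = DMSO wells and 100% = thioflavine S control wells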
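Measured by: Cy5 fluorescence, 0 and 60 min reads / Assay system: NS3 helicase fragment of HCV / Control set: low DMSO, high thioflavine S at 110 µM / Times: 1 h reaction at 25 °C, ATP-initiated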
NR3A LBD binder = NR3A (human) ligand-binding domain modulation | hit rate 2.5% among 340,000 | NR3A LBD differential scanning fluorimetry, Tm shift; 0% = protein alone, 100% = glycine-bound protein | Tm shift relative to glycine control, % at 25 µM;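 active means melting temperature shift of at least 10% of the positive control shift, at one fixed dose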
EBNA-1 inh = blocks EBNA-1 binding to DNA. EBNA-1 DNA binding, fluorescence polarization. inhibition, % at 14.8 µM. hit rate 0.34% among 300,000; in the data active means inhibition above about 28%
FGF22 binding-2 = FGF22 (human) binding in thermal shift | recombinant FGF22 thermal shift, SYPRO orange fluorescence | hit rate 2% among 1,000 | AID 720646 | thermal shift activity, °C (ΔTm) at 38 µM | shares compounds with FGF22 binding-1;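 active means fitted rise in melting shift crosses a set limit at or below the top valid dose tested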
FGF22 TSA DP = FGF22 (human) binding by thermal shift; Tm shift (activity), % at 38 µM; 50 tested, under 10 active; shares compounds with FGF22 binding-1; Thermal shift assay, SYPRO orange, melting temperature shift;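 active means compounds whose fitted dose curve of melting temperature shift rises past a set threshold within the tested doses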
TSA no protein = compound-only SYPRO artifact for FGF22 binders; shares compounds with FGF22 binding-1; compound-only SYPRO orange thermal shift counter-screen, no protein; AC50, µM (highest dose often 38 µM); hit rate 2% among 1,000;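 active means rising signal whose fitted curve reaches the 0.54 level within the top valid dose, showing a melting point, actives reach about 13 µM in these data; inactive means the rest, including activity in the opposite direction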; further: value is where the raw curve crosses a fixed level and not half-maximal
* = called active by the depositor; i = inactive; . = not tested or not shown; ! = a repeat was not active; [ ] = dose if it differs, or a comment.

SMILES	ZTA DNA inh	DNA FID counter	FGF22 binding-1	NS3 helicase inh	NR3A LBD binder	EBNA-1 inh	FGF22 binding-2	TSA no protein	others
CCN(CC)S(=O)(=O)c1ccc(NC(=O)c2cc(-c3ccccc3)nc3ccccc23)cc1	6	-5	0	-8	2	10	.	.
Cc1ccc(Cl)cc1NS(=O)(=O)c1ccc2c(c1)NC(=O)C(C)C(=O)N2 (configuration not stated)	-9	-15	1.9*	-1	-4	7	0.068	i
Cc1ccccc1-c1ccc2c(c1)O[C@H](CN(C)CC1CC1)[C@H](C)CN([C@H](C)CO)S2(=O)=O	.	.	1.5*	.	.	.	0.14	i
C[C@H](CO)N1C[C@H](C)[C@H](CN(C)C(=O)Nc2ccc3c(c2)OCO3)Oc2cc(C3=CCCCC3)ccc2S1(=O)=O	.	.	1.6*	.	.	.	-0.031	11µM*
CCCNC(=O)N1CC2(CCN(S(=O)(=O)c3cccc(OC)c3)CC2)c2c(n(C)c3cc(OC)ccc23)[C@@H]1CO	.	.	0	.	.	.	.	.
CCc1ccc2nc(N(CCCN(C)C)C(=O)c3ccc(S(=O)(=O)N4CCCC4)cc3)sc2c1	0	29	.	-33	1	1	.	.
COc1cc(C(=O)NC(=S)Nc2ccccc2[N+](=O)[O-])cc(OC)c1OC	9	-9	1.8*	-3	2	1	0.13	i
CCCNC(=O)NC[C@H]1[C@H](c2ccc(C3=CCCC3)cc2)[C@H](CO)N1C(=O)CC	.	.	0	.	.	.	.	.
C[C@@H]1CCCCO[C@@H](CN(C)C(=O)Nc2ccc3c(c2)OCO3)[C@@H](C)CN([C@@H](C)CO)C(=O)c2cc(NC(=O)c3ccccc3)ccc2O1	.	.	0	.	.	.	.	.
CCC(C)Nc1nc(-c2ccc3c(c2)NC(=O)CO3)cs1 (configuration not stated)	12	5	.	1	1	0	.	.
COc1cccc(NC(=O)N(C)C[C@@H]2Oc3cc(-c4ccccc4F)ccc3S(=O)(=O)N([C@H](C)CO)C[C@@H]2C)c1	.	.	4.0*	.	.	.	-0.21[42 µM]	i
COc1ccccc1NC(=O)c1ccc(NC(=O)c2ccc(=O)[nH]c2)cc1	4	.	1.9*	.	-5	.	0.36	i
C[C@@H]1CN([C@@H](C)CO)S(=O)(=O)c2ccc(-c3cccc(C#N)c3)cc2O[C@@H]1CN(C)C(=O)Nc1cc(F)ccc1F	.	.	1.3*	.	.	.	.	i
COc1cc(NC(=O)c2cnc(N)s2)cc(C(=O)Nc2cccc(C(F)(F)F)c2)c1	-8	.	1.7*!	.	37*	0	0.064	i
COc1ccc(OC)c(S(=O)(=O)N/N=C(/C)c2ccc3c(c2)OCO3)c1	.	-14	0	5	2	.	.	.
CCO[C@H]1OC(C(=O)N2CCCC2)=C[C@@H](c2ccc(C(F)(F)F)cc2)[C@@H]1CCCO	.	.	0	.	.	.	.	.
O=C(O)c1cccc(NC(=O)c2ccccc2NC(=O)c2cccc([N+](=O)[O-])c2)c1	-5	-28	1	4	0	-1	.	.
CCCCn1c(N)c(Br)c(=O)[nH]c1=O	-15	-7	0	0	1	-7	.	.
O=C(C[C@@H]1CC[C@@H]2[C@H](COC[C@@H](O)CN2S(=O)(=O)c2cccc(F)c2)O1)Nc1ccc(-c2ccccc2)cc1	.	.	1.8*	.	.	.	0.07[42 µM]	i
O=C(N[C@H]1CC[C@H](CCn2cc(C3(O)CCCC3)nn2)O[C@@H]1CO)C1CCCCC1	.	.	1.8*	.	.	.	0.027[42 µM]	i
O=C(NCC1CCCCC1)c1cccnc1Cl	0	-8	1.5*	0	1	-6	0.23	i
Cc1ccc(S(=O)(=O)N2CCCC(C(=O)Nc3cccnc3)C2)cc1 (configuration not stated)	-10	-16	.	12	1	-1	.	.
CCOc1cc(C=NNC(=O)c2cccc(S(=O)(=O)N3CCCC3)c2)ccc1O	.	.	2.4*	.	7	.	0.52	i
CCOc1cccc(C(=O)Nc2ccc3[nH]ncc3c2)c1	-1	-5	1.6*	-2	15*	-9	-0.074	i	FGF22 TSA DP=0
CC1CCc2nc(NC(=O)CN3CCN(Cc4ccc5c(c4)OCO5)CC3)sc2C1 (configuration not stated)	0	15	.	-60	-1	-19	.	.
SMILES	ZTA DNA inh	DNA FID counter	FGF22 binding-1	NS3 helicase inh	NR3A LBD binder	EBNA-1 inh	FGF22 binding-2	TSA no protein	others
Cc1cc(C)c(C)c(S(=O)(=O)Nc2ccccc2C(=O)O)c1C	12	-34	1.4*	5	-6	8	0.15	i
O=C1CN(C(=O)/C=C/c2ccc(Cl)cc2)c2ccccc2N1	-11	-6	0	10	2	2	.	.
O=C(Nc1ccc2c(c1)[C@@H]1C[C@H](CC(=O)N3CCCCC3)O[C@@H](CO)[C@@H]1O2)NC1CCCC1	.	.	20*	.	.	.	0.18	i
C[C@H](CO)N1C[C@H](C)[C@H](CN(C)S(=O)(=O)c2ccc(F)cc2)Oc2ccc(NC(=O)C3CC3)cc2CC1=O	.	.	0	.	.	.	.	.
COc1ccc(NC(=O)/C=C/c2ccc(OC)c(OC)c2)cn1	7	-15	.	-2	-17	2	.	.
CC(=O)Nc1cccc(C(=O)N2CCC(n3nccc3NC(=O)CC(C)C)CC2)c1	5	-9	1.5*	1	0	-5	0.01	i
COc1ccc(OC)c(NC(=O)NNC(=O)CCCOc2ccc(Cl)cc2C)c1	0	-10	1.7*	-5	-8	2	0.028	i
Nc1cccc(-c2nc3ccc(C(=O)c4ccccc4)cc3[nH]2)c1	3	-8	13*	-14	5	8	0.031	i	FGF22 TSA DP=0
O=C1CSCN1c1cc(Cl)ccc1Cl	17	-1	0	0	-1	-5	.	.
C[C@@H]1CN([C@@H](C)CO)C(=O)Cc2cc(NS(=O)(=O)c3ccc(F)cc3)ccc2O[C@H]1CN(C)S(=O)(=O)c1ccc(Cl)cc1	.	.	0	.	.	.	.	.
CC1(C)CCC(=O)N2CC[C@H]3C[C@H](OC(=O)Nc4ccccc4)C[C@@H]1[C@H]32	-4	-16	2.1*	-8	-4	-7	-0.13	i
COc1cccc(NC(=O)CN(C)C(=O)c2cn(-c3ccccc3)nc2-c2cccs2)c1	4	.	2.1*	.	14*	11	0.63	i
CN1/C(=C\C(=O)c2cccc([N+](=O)[O-])c2)Sc2ccccc21	-6	-3	2.2*	15	12*	3	0.013	i
O=C(CSCc1ccc(Cl)cc1)Nc1cc([N+](=O)[O-])ccc1O	-14	0	.	15	0	-10	.	.
CCC(=O)N1CC2(C1)[C@H](c1ccccc1)[C@H](CO)N2S(=O)(=O)Cc1ccccc1	.	.	16*	.	.	.	-0.015	i
C[C@@H]1CN([C@H](C)CO)S(=O)(=O)c2ccc(C#CC(C)(C)O)cc2O[C@H]1CN(C)CC1CC1	.	.	0	.	.	.	.	.
C[C@H](CO)N1C[C@H](C)[C@H](CN(C)CC2CC2)Oc2cc(-c3ccccc3F)ccc2S1(=O)=O	.	.	0	.	.	.	.	.
CC(C)N(C[C@H]1N[C@H](CO)[C@H]1c1ccccc1)S(=O)(=O)c1ccccc1	.	.	1.4*	.	.	.	0.02[42 µM]	i
CCCCCCCCNc1ncnc2[nH]ncc12	.	.	0	.	1	.	.	.

Screening data: PubChem BioAssay, several laboratories
